Measured values reported in PMC5167242 (Neoplasia (New York, N.Y.), 2016).
“And” between values parts separate entries of the source, which are not always exact repeats. Identical values can stand only once.

Tests used:
[1] = system: MFE296 endometrial carcinoma FGFR2 mutated xenograft; assay: MFE296 xenograft tumor growth; type: in vivo, mice
Method in brief: (§1)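 Female NCr-nu/nu mice (6 weeks old, specific pathogen free) received subcutaneous flank tumor fragments. Tumors were measured by caliper twice weekly, with volume = (length × width²)/2. Best %T/C = (median treated volume / median control volume) × 100.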

[2] = after 21 days of treatment, just before the daily oral dose of 10 mg, cited from earlier work
H1299 cells [3] = assay: cell viability assay; type: cell-based; conditions: Homo sapiens, NCI-H1299
Method in brief: (§2)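 Cell lines were grown in RPMI with 1% glutamine and 10% FBS. Cells were exposed to test compound (0.01–50 μM; 10 mM DMSO stock) 48 h after seeding. MTS was added 72 h after treatment and read at 490 nm after 2 h incubation. IC50 was calculated by software and reported as arithmetic mean + SEM.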

[4] = system: H1299 (NSCLC) FGFR1 wt xenograft; assay: H1299 xenograft tumor growth; type: in vivo, mice; conditions: for Best T/C%: day 38 after implant
Method in brief: as §1

H1299 cells [5] = assay: TUNEL apoptosis assay, H1299; type: cell-based, human; conditions: H1299, 10 μM (IC50); 4, 24, 48 and 72 hours
[6] = system: MNK45 gastric carcinoma FGFR2 wt xenograft; assay: MNK45 xenograft tumor growth; type: in vivo, mice
Method in brief: as §1

[7] = target: VEGFR1-3 tyrosine kinases; conditions: biochemical assays; cited from earlier work
H1299 cells [8] = assay: cell cycle perturbation, flow cytometry of DNA content, H1299; type: cell-based, human; conditions: H1299, 10 μM (IC50); 4, 24, 48 and 72 hours
[9] = system: HEC1A endometrial carcinoma FGFR2 wt xenograft; assay: HEC1A xenograft tumor growth; type: in vivo, mice; conditions: for Best T/C%: HEC1A
Method in brief: as §1

[10] = system: tumor type cell lines with wt FGFR1 and wt FGFR2; assay: cell viability assay; type: cell-based; conditions: Homo sapiens, 72 h
Method in brief: as §2

[11] = system: H1581 (NSCLC) FGFR1 amplified xenograft; assay: H1581 xenograft tumor growth; type: in vivo, mice; conditions: for Best T/C%: day 27 after implant
Method in brief: as §1

[12] = system: breast cancer patients with FGF-aberrant (FGFR1 and/or FGF3/4/19 gene amplified) tumors; conditions: among 12 breast cancer patients with FGF-aberrant tumors; cited from earlier work
DMS114 cells [13] = assay: cell viability assay; type: cell-based; conditions: Homo sapiens, DMS-114
Method in brief: as §2

FGFR1-3 tyrosine kinases = conditions: biochemical assays; cited from earlier work
[14] = system: SNU16 gastric carcinoma FGFR2 amplified xenograft; assay: SNU16 xenograft tumor growth; type: in vivo, mice; conditions: day 30 after implant
Method in brief: as §1

[15] = system: FGFR1 amplified and FGFR2 amplified or mutated cancer cell lines; assay: cell viability assay; type: cell-based, human
Method in brief: as §2

[16] = pharmacokinetics after 12 daily oral doses in lung xenograft bearing mice; type: in vivo; conditions: for tumor/plasma ratio: lung xenografts
[17] = system: DMS114 (SCLC) FGFR1 amplified xenograft; assay: DMS114 xenograft tumor growth; type: in vivo, mice
Method in brief: as §1

DMS114 cells [18] = assay: TUNEL apoptosis assay, DMS114; type: cell-based, human; conditions: DMS114, 1 μM (IC50); 4, 24, 48 and 72 hours
DMS114 cells [19] = assay: cell cycle perturbation, flow cytometry of DNA content, DMS114; type: cell-based, human; conditions: DMS114, 1 μM (IC50); starting at 24 hours and persisting up to 48 hours
[20] = target: PDGFRα/β tyrosine kinases; conditions: biochemical assays; cited from earlier work
[21] = NCr-nu/nu, mouse, tumor and plasma, po

CNC(=O)c1cccc2cc(Oc3ccnc4cc(OCC5(N)CC5)c(OC)cc34)ccc12 [lucitanib]
Best T/C% ([1]; MFE296, 2.5 mg/kg orally daily for 30 days, day 28 after implant): 36 (28) % | Best T/C% ([1]; MFE296, 5 mg/kg orally daily for 30 days, day 25 after implant): 34 (25) % | Best T/C% ([1]; MFE296, 10 mg/kg orally daily for 30 days, day 30 after implant): 22 (30) % | Best T/C% ([1]; MFE296, 20 mg/kg orally daily for 30 days, day 25 after implant): 17 (25) % | tumor drug concentration relative to concomitant plasma drug concentration [2]: 25 fold | tumor drug concentration ([2]; breast cancer biopsy from a person): 11 µM | IC50 (H1299 cells [3]): 10 µM | Best T/C% ([4]; H1299, 2.5 mg/kg orally daily for 30 days): 55 (38) % | Best T/C% ([4]; H1299, 5 mg/kg orally daily for 30 days): 41% and 41 (38) % | Best T/C% ([4]; H1299, 10 mg/kg orally daily for 30 days): 28 (38) % | Best T/C% ([4]; H1299, 20 mg/kg orally daily for 30 days): 24 (38) % | tumor regressions ([4]; H1299 lung xenograft, any dose schedule, best effect tumor stabilization): No tumor regressions | apoptosis by TUNEL assay (H1299 cells [5]): no apoptosis was detected | Best T/C% ([6]; MNK45, 2.5 mg/kg orally daily for 30 days, day 28 after implant): 22 (28) % | Best T/C% ([6]; MNK45, 5 mg/kg orally daily for 30 days, day 28 after implant): 12 (28) % | Best T/C% ([6]; MNK45, 10 mg/kg orally daily for 30 days, day 32 after implant): 10 (32) % | Best T/C% ([6]; MNK45, 20 mg/kg orally daily for 30 days, day 32 after implant): 7 (32) % | tumor regressions ([6]; MNK45 wt FGFR2, 20 mg/kg (data not shown)): 3 out of 10 mice | Kd [7]: < 0.1 µM | perturbation of the cell cycle (H1299 cells [8]): late S-G2/M blockade | tumor regressions ([9]; HEC1A wt FGFR2, 20 mg/kg (data not shown)): 2 out of 10 mice | Best T/C% ([9]; 2.5 mg/kg orally daily for 30 days, day 45 after implant): 29 (45) % | Best T/C% ([9]; 5 mg/kg orally daily for 30 days, day 47 after implant): 17 (47) % | Best T/C% ([9]; 10 mg/kg orally daily for 30 days, day 45 after implant): 12 (45) % | Best T/C% ([9]; 20 mg/kg orally daily for 30 days, day 49 after implant): 10 (49) % | IC50 [10]: 3 to 23 µM | Best T/C% ([11]; H1581, 2.5 mg/kg orally daily for 30 days): 46 (27) % | Best T/C% ([11]; H1581, 5 mg/kg orally daily for 30 days): 24% and 24 (27) % | Best T/C% ([11]; H1581, 10 mg/kg orally daily for 30 days): 21 (27) % | Best T/C% ([11]; H1581, 20 mg/kg orally daily for 30 days): 16 (27) % | tumor regressions ([11]; H1581 lung xenograft, any dose schedule, best effect tumor stabilization): No tumor regressions | confirmed objective RECIST responses [12]: 4 | unconfirmed objective RECIST responses [12]: 2 | IC50 (DMS114 cells [13]): 1 µM | Kd (FGFR1-3 tyrosine kinases): < 0.1 µM | Best T/C% ([14]; SNU16, 2.5 mg/kg orally daily for 30 days): 40 (30) % | Best T/C% ([14]; SNU16, 5 mg/kg orally daily for 30 days): 32 (30) % | Best T/C% ([14]; SNU16, 10 mg/kg orally daily for 30 days): 16 (30) % | Best T/C% ([14]; SNU16, 20 mg/kg orally daily for 30 days): 14 (30) % | IC50 lower in FGFR2 amplified or mutated cell lines than in FGFR2 wt cells ([15]; FGFR2 amplified or mutated cell lines vs FGFR2 wt cells): 10 fold | IC50 ([15]; Homo sapiens, 72 h): 0.045 to 3.16 µM | tumor/plasma ratio ([16]; 4 hours after the last of 12 daily oral doses): 2.5 | tumor/plasma ratio ([16]; 24 hours after the last of 12 daily oral doses): 24.8 | tumor drug concentration at 4 hours relative to in vitro IC50 ([16]; FGFR1 amplified H1581 and DMS114 tumors, higher than IC50 values): 3 to 26 fold | Kp at 4 h [16, 21]: 2.5 ± 0.7 | Kp at 24 h [16, 21]: 24.8 ± 7.4 | Best T/C% ([17]; DMS114, 2.5 mg/kg orally daily for 30 days, day 44 after implant): 45 (44) % | Best T/C% ([17]; DMS114, 5 mg/kg orally daily for 30 days, day 46 after implant): 20% and 20 (46) % | Best T/C% ([17]; DMS114, 10 mg/kg orally daily for 30 days, day 44 after implant): 16 (44) % | Best T/C% ([17]; DMS114, 20 mg/kg orally daily for 30 days, day 44 after implant): 12 (44) % | tumor regressions ([17]; DMS114 lung xenograft, any dose schedule, best effect tumor stabilization): No tumor regressions | apoptosis by TUNEL assay (DMS114 cells [18]): no apoptosis was detected | perturbation of the cell cycle (DMS114 cells [19]): G1 block | Kd [20]: < 0.1 µM
